The nature of assay [1]: Selectivity ratio of Ki for kappa opioid receptor in guinea pig cerebrum membranes to Ki for delta opioid receptor in rat cerebrum membranes. The class given is cell membranes. The following applies: Membrane.
Assay [2] concerns the target T1, Kappa-type opioid receptor (Cavia porcellus, UniProt P41144). Nature of the assay: Displacement of [3H]U-69,593 from kappa opioid receptor in guinea pig cerebellum membranes. The class given is cell membranes, Membrane. (In general: Loss of bound radioactivity is the signal in a displacement assay; it reports binding, not function.)
The target of assay [3] is Mu-type opioid receptor (Mus musculus, UniProt P42866). The experiment in a line: Displacement of [3H]DAMGO from mu opioid receptor in mouse whole brain membranes without cerebellum. The class given is cell membranes, Membrane.
Chain of Mu-type opioid receptor (Mus musculus, UniProt P42866) (P42866 whole entry): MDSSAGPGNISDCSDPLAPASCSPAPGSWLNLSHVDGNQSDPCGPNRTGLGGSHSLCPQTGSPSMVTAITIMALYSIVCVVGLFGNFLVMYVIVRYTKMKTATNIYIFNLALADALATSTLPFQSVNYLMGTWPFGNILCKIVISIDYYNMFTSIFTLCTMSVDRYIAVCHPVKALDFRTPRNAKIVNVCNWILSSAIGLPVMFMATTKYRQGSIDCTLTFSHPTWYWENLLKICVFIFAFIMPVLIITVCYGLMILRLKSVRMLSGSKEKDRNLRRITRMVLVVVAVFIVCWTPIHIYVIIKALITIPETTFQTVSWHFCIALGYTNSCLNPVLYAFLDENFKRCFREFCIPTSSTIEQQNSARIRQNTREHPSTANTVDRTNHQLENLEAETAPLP
Assay [4] concerns the target T2, Delta-type opioid receptor (Homo sapiens, UniProt P41143). Nature of the assay: Ratio of SNC80 EC50 to compound EC50 for human recombinant delta opioid receptor expressed in human HEK293 cells. The class given is cell-based.
Assay [5] concerns the target T2, Delta-type opioid receptor. The experiment in a line: Ratio of (-)TAN-67 EC50 to compound EC50 for human recombinant delta opioid receptor expressed in human HEK293 cells. The class given is cell-based. An outline of the steps:
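[³⁵S]GTPγS binding used purchased HEK-293 membranes carrying human recombinant delta receptor. Incubation buffer was 50 mM Tris, 1 mM EDTA, 12.5 mM MgCl₂, 100 mM NaCl and 0.5% BSA. It contained GDP, 0.1 nM [³⁵S]GTPγS and graded compound concentrations. (−)-TAN-67 served as the standard delta agonist.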

Assay [6] has as its target Delta-type opioid receptor (Mus musculus, UniProt P32300). Nature of the assay: Displacement of [3H]DPDPE from delta opioid receptor in mouse whole brain membranes without cerebellum. The class given is cell membranes, Membrane.
The species named for assay [7] is Rattus norvegicus. Nature of the assay: Selectivity ratio of Ki for mu opioid receptor in rat cerebrum membranes to Ki for delta opioid receptor in rat cerebrum membranes. The class given is cell membranes. The settings on record: Membrane. An outline of the steps:
(§1)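 Rat cerebrum membranes; mu sites labelled with [³H]DAMGO and delta sites with [³H]DADLE, displaced by varying test concentrations. Nonspecific binding was defined with unlabeled levallorphan. Ki was derived from displacement data using the Cheng–Prusoff equation.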

In assay [8] the target is T2, Delta-type opioid receptor. The experiment in a line: Agonist activity at human recombinant delta opioid receptor expressed in human HEK293 cells by [35S]GTPgammaS binding assay. The class given is functional, cell-based.
The target in assay [9] is Delta-type opioid receptor (Rattus norvegicus, UniProt P33533). Nature of the assay: Displacement of [3H]DADLE from delta opioid receptor in rat cerebrum membranes. The class given is cell membranes, Membrane. The procedure, abridged:
as §1

Assay [10] has as its target T1, Kappa-type opioid receptor. The experiment in a line: Displacement of [3H]U-69,593 from kappa opioid receptor in guinea pig cerebrum membranes. The class given is cell membranes, Membrane. The procedure, abridged:
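Kappa binding used guinea pig cerebrum membranes labelled with [³H]U-69,593 and displaced by test compound. Nonspecific binding was taken with […] unlabeled U-69,593. Ki was obtained via Cheng–Prusoff.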

Assay [11] addresses Mu-type opioid receptor (Rattus norvegicus, UniProt P33535). Nature of the assay: Displacement of [3H]DAMGO from mu opioid receptor in rat cerebrum membranes. The class given is cell membranes, Membrane. The procedure, abridged:
as §1

T1 sequence (P41144 whole entry): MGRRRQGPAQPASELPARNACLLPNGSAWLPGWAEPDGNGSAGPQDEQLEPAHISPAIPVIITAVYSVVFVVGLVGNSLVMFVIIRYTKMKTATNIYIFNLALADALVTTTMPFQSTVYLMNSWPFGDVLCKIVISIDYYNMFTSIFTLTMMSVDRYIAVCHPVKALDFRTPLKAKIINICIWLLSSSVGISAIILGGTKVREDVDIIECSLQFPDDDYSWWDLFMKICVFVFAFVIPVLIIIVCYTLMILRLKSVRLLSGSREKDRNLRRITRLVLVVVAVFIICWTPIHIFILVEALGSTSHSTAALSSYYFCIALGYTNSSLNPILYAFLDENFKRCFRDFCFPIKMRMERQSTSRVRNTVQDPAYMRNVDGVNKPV
Chain of Delta-type opioid receptor (Mus musculus, UniProt P32300) (P32300 whole entry): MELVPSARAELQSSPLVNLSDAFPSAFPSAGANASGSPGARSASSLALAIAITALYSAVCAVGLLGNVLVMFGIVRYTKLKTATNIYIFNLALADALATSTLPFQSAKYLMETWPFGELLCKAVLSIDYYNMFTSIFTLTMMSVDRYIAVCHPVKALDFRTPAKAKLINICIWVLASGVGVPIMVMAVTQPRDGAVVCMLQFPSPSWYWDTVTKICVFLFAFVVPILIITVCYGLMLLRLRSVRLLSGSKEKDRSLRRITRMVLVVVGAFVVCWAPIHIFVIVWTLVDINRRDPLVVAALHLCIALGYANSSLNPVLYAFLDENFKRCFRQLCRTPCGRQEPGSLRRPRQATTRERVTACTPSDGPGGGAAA
T2 sequence (P41143 whole entry): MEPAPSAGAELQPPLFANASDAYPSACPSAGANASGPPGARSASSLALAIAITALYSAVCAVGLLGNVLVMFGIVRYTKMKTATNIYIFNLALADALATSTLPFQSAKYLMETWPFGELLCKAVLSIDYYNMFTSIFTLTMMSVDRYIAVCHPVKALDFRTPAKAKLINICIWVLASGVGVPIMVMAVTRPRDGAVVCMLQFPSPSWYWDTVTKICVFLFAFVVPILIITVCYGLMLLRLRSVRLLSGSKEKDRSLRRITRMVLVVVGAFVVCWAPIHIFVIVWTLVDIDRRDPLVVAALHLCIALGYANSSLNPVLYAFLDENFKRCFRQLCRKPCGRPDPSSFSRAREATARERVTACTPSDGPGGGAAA
Chain of Mu-type opioid receptor (Rattus norvegicus, UniProt P33535) (P33535 whole entry): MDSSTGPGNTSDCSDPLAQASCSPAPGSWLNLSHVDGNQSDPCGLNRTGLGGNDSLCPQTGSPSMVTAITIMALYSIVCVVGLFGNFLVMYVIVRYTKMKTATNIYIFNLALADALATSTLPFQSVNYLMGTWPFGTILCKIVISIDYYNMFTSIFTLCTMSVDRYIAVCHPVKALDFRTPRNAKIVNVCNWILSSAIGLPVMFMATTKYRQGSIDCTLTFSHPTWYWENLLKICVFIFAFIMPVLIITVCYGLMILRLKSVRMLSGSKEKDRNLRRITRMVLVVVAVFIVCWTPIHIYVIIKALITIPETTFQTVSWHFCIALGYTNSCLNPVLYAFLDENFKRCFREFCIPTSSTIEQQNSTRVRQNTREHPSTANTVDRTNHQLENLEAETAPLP
Chain of Delta-type opioid receptor (Rattus norvegicus, UniProt P33533) (P33533 whole entry): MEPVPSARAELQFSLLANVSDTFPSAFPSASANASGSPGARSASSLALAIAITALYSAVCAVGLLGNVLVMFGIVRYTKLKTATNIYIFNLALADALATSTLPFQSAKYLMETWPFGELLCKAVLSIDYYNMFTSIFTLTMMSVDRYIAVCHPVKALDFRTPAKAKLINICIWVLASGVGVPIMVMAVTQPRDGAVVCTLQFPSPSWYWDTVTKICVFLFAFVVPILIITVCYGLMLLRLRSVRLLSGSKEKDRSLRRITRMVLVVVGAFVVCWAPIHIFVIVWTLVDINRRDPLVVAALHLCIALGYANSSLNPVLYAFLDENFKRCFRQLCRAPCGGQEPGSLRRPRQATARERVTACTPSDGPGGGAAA

In the case of `CN1CC[C@]23Cc4nc5ccccc5cc4C[C@H]2[C@H]1Cc1ccc(O)cc13`, the results for the Ratio Ki in assay [1] and in assay [7] were 72.9 and 82.4, respectively. The values for the Ki in assay [2], in assay [3] and in assay [6] were 14.3 nM, 23.2 nM and 0.29 nM, respectively. Besides, the Ratio EC50 in assay [4] and in assay [5] was 10 in each case.
In the case of `Oc1ccc2c(c1)[C@]13CCN(Cc4ccccc4)[C@H](C2)[C@@H]1Cc1cc2ccccc2nc1C3`, the figures for the Ki in [2], in [3] and in [6] were 50 nM, 76.9 nM and 12.4 nM, respectively.
For `Oc1ccc2c(c1)[C@]13CCN(CCc4ccccc4)[C@H](C2)[C@@H]1Cc1cc2ccccc2nc1C3`, in that order: 17.9 nM, 12.5 nM and 4.68 nM.
Consider `CC(C)CN1CC[C@]23Cc4nc5ccccc5cc4C[C@H]2[C@H]1Cc1ccc(O)cc13`, for which the Ratio Ki in assay [1] was 23.2; in assay [7] it was 124. For the same compound, the Ratio EC50 in assay [4] and in assay [5] was 10 throughout.
For `CN1CC[C@]2(c3cccc(O)c3)Cc3nc4ccccc4cc3C[C@H]2C1`, the Ratio Ki in [1] came to 509; in [7], 197.
For the compound `CC(C)CN1CC[C@]23Cc4nc5ccccc5cc4C[C@H]2[C@H]1Cc1cccc(O)c13`, the Ratio Ki is 423 in assay [1] and 265 in assay [7]. In addition, the EC50 in assay [8] was 2.34 nM. Moreover, the Ki is 1.22 nM in [9], 516 nM in assay [10] and 323 nM in [11].
Consider `Oc1ccc2c(c1)[C@]13CCN(CC4CCC4)[C@H](C2)[C@@H]1Cc1cc2ccccc2nc1C3`, for which the Ki in assay [2] stood at 1.07 nM; in [3] it was 6.31 nM; in assay [6], 0.12 nM.
As for `Oc1ccc2c(c1)[C@]13CCN(CC4CC4)[C@H](C2)[C@@H]1Cc1cc2ccccc2nc1C3`, the Ratio Ki was 1.9 in assay [1] and 4.1 in assay [7]. For the same compound, the Ratio EC50 in assay [4] and in assay [5] was 10 throughout.
With `Oc1ccc2c(c1)[C@]13CCN(CC4CCCC4)[C@H](C2)[C@@H]1Cc1cc2ccccc2nc1C3`, the Ki came out at 3.54 nM in assay [2], 20.1 nM in [3] and 0.35 nM in assay [6].
`Oc1ccc2c3c1O[C@H]1c4nc5ccccc5cc4C[C@H]4[C@@H](C2)N(CC2CC2)CC[C@]314`: the figures for the Ratio Ki in assay [1] and in assay [7] were 34.4 and 30.2, respectively. Further, the Ki was determined as 0.43 nM in assay [9], 14.8 nM in assay [10] and 13 nM in [11].
Regarding `Oc1cccc2c1[C@]13CCN(CC4CC4)[C@H](C2)[C@@H]1Cc1cc2ccccc2nc1C3`, the values for the Ratio Ki in assay [1] and in [7] were 64.8 and 548, respectively. In addition, in assay [8], the EC50 came out at 0.19 nM. Moreover, the Ki amounted to 0.27 nM in assay [9], 17.5 nM in assay [10] and 148 nM in [11].
On to `CN1CC[C@]23Cc4nc5ccccc5cc4C[C@H]2[C@H]1Cc1cccc(O)c13`, for which the figures for the Ratio Ki in assay [1] and in assay [7] were 263 and 51.8, respectively. Moreover, the EC50 in [8] is 1.77 nM. Besides, the Ki in assay [9] was found to be 1 nM; in assay [10], 263 nM; in [11], 51.8 nM.

In general, Ki refers to a dissociation constant, usually derived from enzyme kinetics or from competition with a known ligand. High values mean weaker binding, low ones tighter binding. As usually defined, the EC50 is the concentration needed to bring the measured effect to its halfway point.

The values are drawn from ChEMBL document CHEMBL1926591, “Synthesis of quinolinomorphinan-4-ol derivatives as δ opioid receptor agonists” (Bioorg Med Chem, 2012).
